Results: ChEMBL document CHEMBL4145474, “Discovery of novel piperonyl derivatives as diapophytoene desaturase inhibitors for the treatment of methicillin-, vancomycin- and linezolid-resistant Staphylococcus aureus infections” (Eur J Med Chem, 2018)
The source made the active and inactive calls. No cut-off for these calls is given here.

Columns and labels:
Staphylococcus aureus [1] = assay: Growth inhibition of vancomycin-intermediate methicillin-resistant Staphylococcus aureus Mu50 at 0.2 mM incubated for overnight; assay type: functional, organism-based
Method in brief: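 Overnight cultures washed in PBS and diluted in TSB to OD600 ~1.0. Inoculated to a final OD600 of about 0.05 into TSB containing compound (0.2 or 0.05 mM, from a 20 mM DMSO stock) or DMSO growth control, overlaid with paraffin wax. OD600 read every 30 min during overnight incubation at 37 °C.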

Staphylococcus aureus [2] = assay: Inhibition of pigmentation in wild type Staphylococcus aureus Newman after 48 hrs by spectrophotometric method; assay type: functional, organism-based
Method in brief: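 S. aureus Newman was grown in TSB 48 h at 37 °C with a concentration series of compound in DMSO, in duplicate. Controls were a DMSO vehicle and a nonpigmented CrtN mutant. Cells were washed twice in 0.01 M PBS and pigment extracted in methanol. A450 was measured and IC50 derived by curve fitting.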

Staphylococcus aureus [3] = assay: Antibacterial activity against wild type Staphylococcus aureus Newman infected in BALB/c mouse assessed as decrease in bacterial survival in mouse liver at 0.4 mg, ip bid administered 4.5 days before 12 hrs bacterial infection measured after 90 hrs relative to control; assay type: functional
Staphylococcus aureus [4] = assay: Antibacterial activity against vancomycin-intermediate methicillin-resistant Staphylococcus aureus Mu50 infected in BALB/c mouse assessed as decrease in bacterial survival in mouse kidney at 0.1 to 0.4 mg, ip bid administered 4.5 days before 24 hrs bacterial infection measured after 90 hrs; assay type: functional, organism-based
Method in brief: (§1)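 6–8-week-old female BALB/c mice (SPF) dosed intraperitoneally twice daily over 4.5 d at 0.1 or 0.4 mg/bid. Pre-treatment started before infection; post-treatment started 6 h after infection. Vancomycin and linezolid controls given as pre-treatment at 0.4 mg/bid. Retro-orbital inoculation: Mu50 1.1 × 10⁹ CFU, NRS271 1.8 × 10⁸ CFU. Kidneys and livers homogenised in PBS/0.01% Triton X-100 and plated on TSA for CFU.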

Staphylococcus aureus [5] = assay: Growth inhibition of wild type Staphylococcus aureus Newman at 0.2 mM incubated for overnight; assay type: functional, organism-based
Method in brief: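 A 20 mM DMSO stock was diluted in TSB to 0.2 mM final, with a DMSO growth control. Dilutions were overlaid with paraffin and held 4 h at 37 °C. Overnight cultures were PBS-washed and added to a final OD600 ≈ 0.05. Plates were incubated overnight at 37 °C with OD600 read every 30 min.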

Staphylococcus aureus [6] = assay: Antibacterial activity against vancomycin-intermediate methicillin-resistant Staphylococcus aureus Mu50 infected in BALB/c mouse assessed as decrease in bacterial survival in mouse kidney at 0.1 to 0.4 mg, ip bid administered 4.5 days after 6 hrs bacterial infection measured after 90 hrs; assay type: functional, organism-based; method in brief: as §1

SMILES: CN(C/C=C/C=C/c1ccc(C(F)(F)F)cc1F)Cc1ccc2c(c1)OCO2.Cl
- growth inhibition (GI) (Staphylococcus aureus [1]): inactive
- IC50 (Staphylococcus aureus [2]): 4.02 nM
- Activity (Staphylococcus aureus [3]): 98.74%
- Activity (Staphylococcus aureus [4]): Active
- growth inhibition (GI) (Staphylococcus aureus [5]): inactive
- Activity (Staphylococcus aureus [6]): Active
